This is an account of results in ChEMBL document CHEMBL4431391, “Exploration of substituted arylpiperazine-tetrazoles as promising dual norepinephrine and dopamine reuptake inhibitors” (Bioorg Med Chem, 2016).

Holding throughout (assay type): cell-based
For experiment [1], the target named is Sodium-dependent dopamine transporter (Homo sapiens, UniProt Q01959). The experiment is described as follows: Inhibition of [3H]-5-dopamine reuptake in human DAT expressed in HEK293 cells by liquid scintillation counting method. In a few lines:
(§1)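 HEK-293 cells grown in FBS-supplemented medium, transfected with human transporter (hDAT or hNET). Uptake of radiolabeled substrate ([3H]-DA for DAT, [3H]-NE for NET) at 20 nM was measured, with inhibition assessed as reduced uptake. Method adapted with slight modification from a literature procedure.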

Experiment [2] has as its target Sodium-dependent noradrenaline transporter (Homo sapiens, UniProt P23975). The experiment is described as follows: Inhibition of [3H]-5-norepinephrine reuptake in human NET expressed in HEK293 cells by liquid scintillation counting method. In a few lines:
as §1

The target of experiment [3] is Sodium-dependent serotonin transporter (Homo sapiens, UniProt P31645). The experiment is described as follows: Inhibition of [3H]-5-hydroxytryptamine reuptake in human SERT expressed in HEK293 cells by liquid scintillation counting method.
Sequence of Sodium-dependent serotonin transporter (P31645 whole entry): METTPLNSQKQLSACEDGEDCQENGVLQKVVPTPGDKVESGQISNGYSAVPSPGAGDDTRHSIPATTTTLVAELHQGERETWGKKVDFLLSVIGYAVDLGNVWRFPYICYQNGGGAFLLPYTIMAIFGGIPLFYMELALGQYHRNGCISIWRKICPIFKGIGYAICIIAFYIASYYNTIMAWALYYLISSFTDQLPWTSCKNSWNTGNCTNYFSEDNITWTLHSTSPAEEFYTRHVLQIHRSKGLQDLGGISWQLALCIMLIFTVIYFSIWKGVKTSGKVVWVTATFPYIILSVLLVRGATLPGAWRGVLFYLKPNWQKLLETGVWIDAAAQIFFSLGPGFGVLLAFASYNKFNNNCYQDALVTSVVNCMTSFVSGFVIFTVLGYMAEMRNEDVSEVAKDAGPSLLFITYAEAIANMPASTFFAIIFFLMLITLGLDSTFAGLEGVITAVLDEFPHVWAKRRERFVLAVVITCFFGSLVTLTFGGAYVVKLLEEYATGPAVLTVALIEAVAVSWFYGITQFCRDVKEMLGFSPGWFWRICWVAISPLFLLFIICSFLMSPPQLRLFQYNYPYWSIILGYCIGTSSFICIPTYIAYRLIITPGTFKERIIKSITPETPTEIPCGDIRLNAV

Sequence of Sodium-dependent noradrenaline transporter (P23975 whole entry): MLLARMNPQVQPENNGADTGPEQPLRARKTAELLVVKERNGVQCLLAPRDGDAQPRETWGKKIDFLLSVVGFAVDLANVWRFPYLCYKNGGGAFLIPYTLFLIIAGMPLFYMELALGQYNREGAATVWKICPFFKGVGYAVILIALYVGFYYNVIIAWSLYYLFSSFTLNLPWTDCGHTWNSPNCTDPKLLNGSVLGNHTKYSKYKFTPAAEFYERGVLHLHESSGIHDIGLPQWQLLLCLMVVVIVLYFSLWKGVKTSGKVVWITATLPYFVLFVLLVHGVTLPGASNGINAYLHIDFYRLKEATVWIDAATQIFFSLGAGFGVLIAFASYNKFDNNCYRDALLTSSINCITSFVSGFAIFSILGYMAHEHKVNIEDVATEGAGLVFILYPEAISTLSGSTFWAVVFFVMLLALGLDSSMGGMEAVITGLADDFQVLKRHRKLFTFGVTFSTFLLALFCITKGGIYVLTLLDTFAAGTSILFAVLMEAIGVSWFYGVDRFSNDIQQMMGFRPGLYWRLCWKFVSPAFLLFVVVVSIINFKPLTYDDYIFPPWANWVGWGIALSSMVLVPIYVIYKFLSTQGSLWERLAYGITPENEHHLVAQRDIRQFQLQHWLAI
Sequence of Sodium-dependent dopamine transporter (Q01959 whole entry): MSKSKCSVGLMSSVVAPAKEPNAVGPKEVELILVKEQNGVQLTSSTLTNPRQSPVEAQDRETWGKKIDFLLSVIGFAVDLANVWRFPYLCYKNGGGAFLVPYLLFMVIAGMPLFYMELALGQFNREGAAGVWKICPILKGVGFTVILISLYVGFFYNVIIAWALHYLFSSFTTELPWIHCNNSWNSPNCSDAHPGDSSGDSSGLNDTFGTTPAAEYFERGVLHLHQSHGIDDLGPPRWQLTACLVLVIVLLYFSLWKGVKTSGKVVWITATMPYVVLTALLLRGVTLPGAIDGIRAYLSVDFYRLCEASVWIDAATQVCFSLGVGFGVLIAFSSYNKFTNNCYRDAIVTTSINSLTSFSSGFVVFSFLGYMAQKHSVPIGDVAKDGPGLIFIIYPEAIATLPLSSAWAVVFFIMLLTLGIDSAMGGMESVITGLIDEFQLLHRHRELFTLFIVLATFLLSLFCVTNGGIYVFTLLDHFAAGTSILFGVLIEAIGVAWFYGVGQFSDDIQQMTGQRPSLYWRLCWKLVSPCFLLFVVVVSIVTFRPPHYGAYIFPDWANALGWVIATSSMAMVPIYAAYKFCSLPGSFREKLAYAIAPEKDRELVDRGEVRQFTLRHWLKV

`Fc1cc(Cl)ccc1N1CCN(CCCn2nnnc2C(c2ccccc2)c2ccccc2)CC1`: the IC50 in experiment [1] worked out at 2250 nM; in experiment [2], 1100 nM.
In the case of `Clc1ccc(N2CCN(CCCn3nnnc3C(c3ccccc3)c3ccccc3)CC2)cc1`, the values for the IC50 in experiment [1], in experiment [2] and in experiment [3] were 1200 nM, 460 nM and above 10000 nM, respectively.
In the case of `FC(F)(F)c1ccc(N2CCN(CCCn3nnnc3C(c3ccccc3)c3ccccc3)CC2)cc1`, the IC50 in experiment [1] and in experiment [2] was above 10000 nM throughout.
For the compound `Fc1cccc(F)c1N1CCN(CCCn2nnnc2C(c2ccccc2)c2ccccc2)CC1`, the IC50 amounted to 820 nM in experiment [1] and 510 nM in experiment [2].
Take `Clc1cccc(N2CCN(CCCn3nnnc3C(c3ccccc3)c3ccccc3)CC2)c1Cl`: the values for the IC50 in experiment [1], in experiment [2] and in experiment [3] were 3040 nM, 1100 nM and above 10000 nM, respectively.
`Clc1cccc(N2CCN(CCn3nnnc3C(c3ccccc3)c3ccccc3)CC2)c1Cl`: the IC50 in experiment [1], in experiment [2] and in experiment [3] was above 10000 nM throughout.
Take `c1ccc(C(c2ccccc2)c2nnnn2CCN2CCN(c3ncccn3)CC2)cc1`: the IC50 in experiment [1], in experiment [2] and in experiment [3] was above 10000 nM each time.
For the compound `Clc1ccc(N2CCN(CCCCn3nnnc3C(c3ccccc3)c3ccccc3)CC2)cc1`, the IC50 in experiment [1], in experiment [2] and in experiment [3] was above 10000 nM each time.
For `Clc1cccc(N2CCN(CCCn3nnnc3C(c3ccccc3)c3ccccc3)CC2)c1`, the IC50 in experiment [1] turned out to be 4740 nM; in experiment [2] it was 1620 nM.
For the compound `FC(F)(F)c1cccc(N2CCN(CCCn3nnnc3C(c3ccccc3)c3ccccc3)CC2)c1`, the IC50 in experiment [1] was 5580 nM; in experiment [2] it was 2480 nM.
With `COc1ccc(N2CCN(CCCn3nnnc3C(c3ccccc3)c3ccccc3)CC2)cc1`, the IC50 in experiment [1] was found to be 3850 nM; in experiment [2], 1060 nM.
On to `Brc1ccc(N2CCN(CCCn3nnnc3C(c3ccccc3)c3ccccc3)CC2)cc1`, for which the half-inhibitory concentration (IC50) came to 910 nM in experiment [1] and 1200 nM in experiment [2].
As for `COc1ccccc1N1CCN(CCCn2nnnc2C(c2ccccc2)c2ccccc2)CC1`, the results for the IC50 in experiment [1], in experiment [2] and in experiment [3] were 1040 nM, 500 nM and above 10000 nM, respectively.
For `Clc1ccccc1N1CCN(CCCn2nnnc2C(c2ccccc2)c2ccccc2)CC1`, the IC50 is 1010 nM in experiment [1] and 670 nM in experiment [2].
`Clc1cccc(N2CCN(CCCCn3nnnc3C(c3ccccc3)c3ccccc3)CC2)c1Cl`: the IC50 was above 10000 nM in experiment [1], 8870 nM in experiment [2] and above 10000 nM in experiment [3].
On to `COc1ccccc1N1CCN(CCn2nnnc2C(c2ccccc2)c2ccccc2)CC1`, for which the half-inhibitory concentration (IC50) in experiment [1], in experiment [2] and in experiment [3] was above 10000 nM each time.
For the compound `Clc1ccc(N2CCN(CCn3nnnc3C(c3ccccc3)c3ccccc3)CC2)cc1`, the IC50 in experiment [1], in experiment [2] and in experiment [3] was above 10000 nM each time.
On to `Clc1ccc(N2CCN(CCCn3nnnc3C(c3ccccc3)c3ccccc3)CC2)c(Cl)c1`, for which the IC50 is 3590 nM in experiment [1] and 2050 nM in experiment [2].
For `Fc1ccc(N2CCN(CCCn3nnnc3C(c3ccccc3)c3ccccc3)CC2)c(F)c1` the same measures were 2900 nM and 2160 nM.
In the case of `c1ccc(C(c2ccccc2)c2nnnn2CCCCN2CCN(c3ncccn3)CC2)cc1`, the values for the IC50 in experiment [1], in experiment [2] and in experiment [3] were above 10000 nM, 8540 nM and above 10000 nM, respectively.
In the case of `Fc1ccc(N2CCN(CCCn3nnnc3C(c3ccccc3)c3ccccc3)CC2)cc1`, the figures for the 50% inhibitory concentration (IC50) in experiment [1] and in experiment [2] were 2480 nM and 80 nM, respectively.
As for `Clc1ccc(N2CCN(CCCn3nnnc3C(c3ccccc3)c3ccccc3)CC2)cc1Cl`, the results for the concentration for half-maximal inhibition (IC50) in experiment [1] and in experiment [2] were 4200 nM and 4000 nM, respectively.
On to `c1ccc(C(c2ccccc2)c2nnnn2CCCN2CCN(c3ncccn3)CC2)cc1`, for which the IC50 is 1140 nM in experiment [1], 800 nM in experiment [2] and above 10000 nM in experiment [3].
For `Fc1ccccc1N1CCN(CCCn2nnnc2C(c2ccccc2)c2ccccc2)CC1`, the IC50 worked out at 1330 nM in experiment [1] and 350 nM in experiment [2].
For the compound `Fc1cccc(N2CCN(CCCn3nnnc3C(c3ccccc3)c3ccccc3)CC2)c1`, the values for the IC50 in experiment [1] and in experiment [2] were 1470 nM and 1890 nM, respectively.
With `c1ccc(C(c2ccccc2)c2nnnn2CCCCN2CCN(c3ccccn3)CC2)cc1`, the IC50 is above 10000 nM in experiment [1], 4700 nM in experiment [2] and above 10000 nM in experiment [3].
As for `c1ccc(C(c2ccccc2)c2nnnn2CCN2CCN(c3ccccn3)CC2)cc1`, the IC50 in experiment [1], in experiment [2] and in experiment [3] was above 10000 nM each time.
As for `Fc1ccc(C(F)(F)F)cc1N1CCN(CCCn2nnnc2C(c2ccccc2)c2ccccc2)CC1`, the IC50 in experiment [1] was determined as 2250 nM; in experiment [2], 1090 nM.
Regarding `Cc1cccc(C)c1N1CCN(CCCn2nnnc2C(c2ccccc2)c2ccccc2)CC1`, the IC50 in experiment [1] stood at 3720 nM; in experiment [2] it was 1720 nM.
As for `c1ccc(C(c2ccccc2)c2nnnn2CCCN2CCN(c3ccccn3)CC2)cc1`, the IC50 in experiment [1] is 1430 nM; in experiment [2], 920 nM; in experiment [3] it was above 10000 nM.
For `Cc1ccc(N2CCN(CCCn3nnnc3C(c3ccccc3)c3ccccc3)CC2)cc1`, the results for the 50% inhibitory concentration (IC50) in experiment [1] and in experiment [2] were 1420 nM and 870 nM, respectively.
For `c1ccc(C(c2ccccc2)c2nnnn2CCCN2CCN(c3ccccc3)CC2)cc1` the same measures were 1640 nM and 1450 nM.
`COc1ccccc1N1CCN(CCCCn2nnnc2C(c2ccccc2)c2ccccc2)CC1`: the IC50 in experiment [1] was above 10000 nM; in experiment [2] it was 10000 nM; in experiment [3], above 10000 nM.
